Experimental data taken from article PMC11559620 (Science Advances, 2024).

Key:
CML18 [1] = assay: Yeast two-hybrid assay, interaction with CML18; format: cell-based, Arabidopsis; conditions: for interaction with CML18 (Y2H): C-terminal cytosolic fragments, selective YNB media
Procedure, shortened: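 Strain AH109 was cotransformed with NHX C-terminal fragments in pGBKT7 (GAL4 BD) and CML17 or CML18 in pGADT7 (GAL4 AD), selected on YNB-Trp-Leu. Cultures were grown at 28°C to saturation (OD600 ~2), then 5-μl drops of 10-fold dilutions were spotted on YNB-Trp-Leu, -His-Trp-Leu and -Ade-Trp-Leu. Plates were incubated at 28°C for 3–4 days. p53/pSV40 served as positive control, empty vectors as negative.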

yeast vacuoles = assay: Vacuolar pH of yeast by BCECF-AM; format: cell-based, Saccharomyces cerevisiae; conditions: n = 8
CML18 [2] = assay: Bimolecular fluorescence complementation, interaction with CML18; format: cell-based, Arabidopsis; conditions: leaves of N. benthamiana
Procedure, shortened: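 Agrobacterium GV3101 carrying BiFC constructs was co-infiltrated with a p19-transformed strain into 5- to 6-week-old N. benthamiana leaves. Full-length NHX1 or NHX2 and CML18 were each fused to complementary halves of eYFP. Empty pSPYCE(M) served as negative control. The lower epidermis was imaged by confocal microscopy (515-nm laser, 60× objective) under constant imaging settings, using a YFP filter.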

C terminus of NHX1 = assay: Yeast two-hybrid assay, dimerization with C terminus of NHX1; format: cell-based, Arabidopsis; conditions: fig. S2; cytosolic C-terminal domains
AXT3K strain = assay: Complementation assay, hygromycin B resistance of yeast AXT3K; format: cell-based, Saccharomyces cerevisiae; conditions: YPD + HygB (50 μg/ml), 30°C

Molecule | interaction with CML18 (Y2H) (CML18 [1]) | vacuolar pH (pHvac) (yeast vacuoles) | HygB resistance / protein activity in AXT3K (AXT3K strain) | other results
NHX1∆CBD: NHX1 with the CBD deleted (residues S486 to G516) | tested negative | overly acidic | – | interaction with CML18 (BiFC) (CML18 [2]): lost the interaction with CML18
NHX2: vacuolar exchanger; C-terminal residues G434 to P546 in Y2H (protein, UniProt Q56XP4 434-546, looked up, fragment) GMLTKPLIRYLMPHQKATTSTTSMLSDDSTPKSIHIPLLDGEQLDSFELPGSHQDVPRPNSLRGFLMRPTRTVHYYWRQFDDAFMRPVFGGRGFVPFVPGSPTERSSHDLSKP | strongly | – | suppressed the HygB sensitivity | homodimerization / heterodimerization (Y2H) (C terminus of NHX1): positive results; interaction with CML18 (BiFC) (CML18 [2]): interacted with CML18
W502A: NHX1 mutant in the CBD (protein, UniProt Q68KI4 1-538, looked up, variant W502A) Sodium/hydrogen exchanger 1: MLDSLVSKLPSLSTSDHASVVALNLFVALLCACIVLGHLLEENRWMNESITALLIGLGTGVTILLISKGKSSHLLVFSEDLFFIYLLPPIIFNAGFQVKKKQFFRNFVTIMLFGAVGTIISCTIISLGVTQFFKKLDIGTFDLGDYLAIGAIFAATDSVCTLQVLNQDETPLLYSLVFGEGVVNDATSVVVFNAIQSFDLTHLNHEAAFHLLGNFLYLFLLSTLLGAATGLISAYVIKKLYFGRHSTDREVALMMLMAYLSYMLAELFDLSGILTVFFCGIVMSHYTWHNVTESSRITTKHTFATLSFLAETFIFLYVGMDALDIDKWRSVSDTPGTSIAVSSILMGLVMVGRAAFVFPLSFLSNLAKKNQSEKINFNMQVVIWWSGLMRGAVSMALAYNKFTRAGHTDVRGNAIMITSTITVCLFSTVVFGMLTKPLISYLLPHQNATTSMLSDDNTPKSIHIPLLDQDSFIEPSGNHNVPRPDSIRGFLTRPTRTVHYYARQFDDSFMRPVFGGRGFVPFVPGSPTERNPPDLSKA | essential for the interaction | – | inactive | –
Y286A (protein, UniProt Q68KI4 1-538, looked up, variant Y286A) Sodium/hydrogen exchanger 1: MLDSLVSKLPSLSTSDHASVVALNLFVALLCACIVLGHLLEENRWMNESITALLIGLGTGVTILLISKGKSSHLLVFSEDLFFIYLLPPIIFNAGFQVKKKQFFRNFVTIMLFGAVGTIISCTIISLGVTQFFKKLDIGTFDLGDYLAIGAIFAATDSVCTLQVLNQDETPLLYSLVFGEGVVNDATSVVVFNAIQSFDLTHLNHEAAFHLLGNFLYLFLLSTLLGAATGLISAYVIKKLYFGRHSTDREVALMMLMAYLSYMLAELFDLSGILTVFFCGIVMSHATWHNVTESSRITTKHTFATLSFLAETFIFLYVGMDALDIDKWRSVSDTPGTSIAVSSILMGLVMVGRAAFVFPLSFLSNLAKKNQSEKINFNMQVVIWWSGLMRGAVSMALAYNKFTRAGHTDVRGNAIMITSTITVCLFSTVVFGMLTKPLISYLLPHQNATTSMLSDDNTPKSIHIPLLDQDSFIEPSGNHNVPRPDSIRGFLTRPTRTVHYYWRQFDDSFMRPVFGGRGFVPFVPGSPTERNPPDLSKA | – | – | inactive | –
D506A: NHX1 mutant in the CBD (protein, UniProt Q68KI4 1-538, looked up, variant D506A) Sodium/hydrogen exchanger 1: MLDSLVSKLPSLSTSDHASVVALNLFVALLCACIVLGHLLEENRWMNESITALLIGLGTGVTILLISKGKSSHLLVFSEDLFFIYLLPPIIFNAGFQVKKKQFFRNFVTIMLFGAVGTIISCTIISLGVTQFFKKLDIGTFDLGDYLAIGAIFAATDSVCTLQVLNQDETPLLYSLVFGEGVVNDATSVVVFNAIQSFDLTHLNHEAAFHLLGNFLYLFLLSTLLGAATGLISAYVIKKLYFGRHSTDREVALMMLMAYLSYMLAELFDLSGILTVFFCGIVMSHYTWHNVTESSRITTKHTFATLSFLAETFIFLYVGMDALDIDKWRSVSDTPGTSIAVSSILMGLVMVGRAAFVFPLSFLSNLAKKNQSEKINFNMQVVIWWSGLMRGAVSMALAYNKFTRAGHTDVRGNAIMITSTITVCLFSTVVFGMLTKPLISYLLPHQNATTSMLSDDNTPKSIHIPLLDQDSFIEPSGNHNVPRPDSIRGFLTRPTRTVHYYWRQFADSFMRPVFGGRGFVPFVPGSPTERNPPDLSKA | essential for the interaction | – | inactive | –
H479L-H499L (protein, UniProt Q68KI4 1-538, looked up, variant H479L H499L) Sodium/hydrogen exchanger 1: MLDSLVSKLPSLSTSDHASVVALNLFVALLCACIVLGHLLEENRWMNESITALLIGLGTGVTILLISKGKSSHLLVFSEDLFFIYLLPPIIFNAGFQVKKKQFFRNFVTIMLFGAVGTIISCTIISLGVTQFFKKLDIGTFDLGDYLAIGAIFAATDSVCTLQVLNQDETPLLYSLVFGEGVVNDATSVVVFNAIQSFDLTHLNHEAAFHLLGNFLYLFLLSTLLGAATGLISAYVIKKLYFGRHSTDREVALMMLMAYLSYMLAELFDLSGILTVFFCGIVMSHYTWHNVTESSRITTKHTFATLSFLAETFIFLYVGMDALDIDKWRSVSDTPGTSIAVSSILMGLVMVGRAAFVFPLSFLSNLAKKNQSEKINFNMQVVIWWSGLMRGAVSMALAYNKFTRAGHTDVRGNAIMITSTITVCLFSTVVFGMLTKPLISYLLPHQNATTSMLSDDNTPKSIHIPLLDQDSFIEPSGNLNVPRPDSIRGFLTRPTRTVLYYWRQFDDSFMRPVFGGRGFVPFVPGSPTERNPPDLSKA | – | no substantial differences | supported grow | –
H479L: NHX1 mutant outside the CBD, control (protein, UniProt Q68KI4 1-538, looked up, variant H479L) Sodium/hydrogen exchanger 1: MLDSLVSKLPSLSTSDHASVVALNLFVALLCACIVLGHLLEENRWMNESITALLIGLGTGVTILLISKGKSSHLLVFSEDLFFIYLLPPIIFNAGFQVKKKQFFRNFVTIMLFGAVGTIISCTIISLGVTQFFKKLDIGTFDLGDYLAIGAIFAATDSVCTLQVLNQDETPLLYSLVFGEGVVNDATSVVVFNAIQSFDLTHLNHEAAFHLLGNFLYLFLLSTLLGAATGLISAYVIKKLYFGRHSTDREVALMMLMAYLSYMLAELFDLSGILTVFFCGIVMSHYTWHNVTESSRITTKHTFATLSFLAETFIFLYVGMDALDIDKWRSVSDTPGTSIAVSSILMGLVMVGRAAFVFPLSFLSNLAKKNQSEKINFNMQVVIWWSGLMRGAVSMALAYNKFTRAGHTDVRGNAIMITSTITVCLFSTVVFGMLTKPLISYLLPHQNATTSMLSDDNTPKSIHIPLLDQDSFIEPSGNLNVPRPDSIRGFLTRPTRTVHYYWRQFDDSFMRPVFGGRGFVPFVPGSPTERNPPDLSKA | – | no substantial differences | supported grow | –
H499L: NHX1 mutant within the CBD (protein, UniProt Q68KI4 1-538, looked up, variant H499L) Sodium/hydrogen exchanger 1: MLDSLVSKLPSLSTSDHASVVALNLFVALLCACIVLGHLLEENRWMNESITALLIGLGTGVTILLISKGKSSHLLVFSEDLFFIYLLPPIIFNAGFQVKKKQFFRNFVTIMLFGAVGTIISCTIISLGVTQFFKKLDIGTFDLGDYLAIGAIFAATDSVCTLQVLNQDETPLLYSLVFGEGVVNDATSVVVFNAIQSFDLTHLNHEAAFHLLGNFLYLFLLSTLLGAATGLISAYVIKKLYFGRHSTDREVALMMLMAYLSYMLAELFDLSGILTVFFCGIVMSHYTWHNVTESSRITTKHTFATLSFLAETFIFLYVGMDALDIDKWRSVSDTPGTSIAVSSILMGLVMVGRAAFVFPLSFLSNLAKKNQSEKINFNMQVVIWWSGLMRGAVSMALAYNKFTRAGHTDVRGNAIMITSTITVCLFSTVVFGMLTKPLISYLLPHQNATTSMLSDDNTPKSIHIPLLDQDSFIEPSGNHNVPRPDSIRGFLTRPTRTVLYYWRQFDDSFMRPVFGGRGFVPFVPGSPTERNPPDLSKA | not as strong as with the WT NHX1 | no substantial differences | supported grow | growth of cells coexpressing CML18 (Y2H) (CML18 [1]; YNB-His): able to grow; growth of cells coexpressing CML18 (Y2H) (CML18 [1]; YNB-His-Ade): not in the more stringent media YNB-His-Ade
H285L (protein, UniProt Q68KI4 1-538, looked up, variant H285L) Sodium/hydrogen exchanger 1: MLDSLVSKLPSLSTSDHASVVALNLFVALLCACIVLGHLLEENRWMNESITALLIGLGTGVTILLISKGKSSHLLVFSEDLFFIYLLPPIIFNAGFQVKKKQFFRNFVTIMLFGAVGTIISCTIISLGVTQFFKKLDIGTFDLGDYLAIGAIFAATDSVCTLQVLNQDETPLLYSLVFGEGVVNDATSVVVFNAIQSFDLTHLNHEAAFHLLGNFLYLFLLSTLLGAATGLISAYVIKKLYFGRHSTDREVALMMLMAYLSYMLAELFDLSGILTVFFCGIVMSLYTWHNVTESSRITTKHTFATLSFLAETFIFLYVGMDALDIDKWRSVSDTPGTSIAVSSILMGLVMVGRAAFVFPLSFLSNLAKKNQSEKINFNMQVVIWWSGLMRGAVSMALAYNKFTRAGHTDVRGNAIMITSTITVCLFSTVVFGMLTKPLISYLLPHQNATTSMLSDDNTPKSIHIPLLDQDSFIEPSGNHNVPRPDSIRGFLTRPTRTVHYYWRQFDDSFMRPVFGGRGFVPFVPGSPTERNPPDLSKA | – | – | inactive | –
NHX4: vacuolar exchanger; C-terminal residues T437 to C529 in Y2H (protein, left off: Gal4 DNA-binding domain (vector pGBKT7), end not stated, kept) TKPLVNYLLPQDASHNTGNRGKRTEPGSPKEDATLPLLSFDESASTNFNRAKDSISLLMEQPVYTIHRYWRKFDDTYMRPIFGGPRRENQPEC | strongly | – | – | –
